In assay [1] the test system is Rattus norvegicus. Nature of the assay: Antihyperglycemic activity in Charles Foster-Wistar albino rat sucrose loaded model assessed as decrease of blood glucose level at 100 mg/kg, po administered 30 mins before glucose challenge measured up to 120 mins by glucometer. The class given is functional. Further details: scale not given: the % may be the effect or the level left. The following applies: in the assay text read “Sprague-Dawley” for “Charles Foster-Wistar”. The method in brief:
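Sprague–Dawley male rats with blood glucose 60–80 mg/dl, 5–6 per group, received 100 mg/kg orally as a suspension in 1.0% gum acacia; controls received vehicle. Sucrose 10.0 g/kg was given orally 30 min later. Glucose was read by glucometer at 30, 60, 90 and 120 min. Food was withheld. Percent activity came from AUC versus control.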

In assay [2] the target is Dipeptidyl peptidase 4 (Homo sapiens) (UniProt P27487). Nature of the assay: Inhibition of DPP4 at 100 uM after 15 mins by spectrofluorimeter. The method in brief:
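DPP-IV activity was measured at 37 °C as Gly-Pro-AMC (30 µM) cleavage in Tris–HCl pH 7.4 with test compound. Fluorescence was read at excitation 355 nm and emission 460 nm. The initial rate was taken over the first 15 min.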

In assay [3] the target is T1, Tyrosine-protein phosphatase non-receptor type 1 (Homo sapiens) (UniProt P18031).
T1 sequence (whole entry): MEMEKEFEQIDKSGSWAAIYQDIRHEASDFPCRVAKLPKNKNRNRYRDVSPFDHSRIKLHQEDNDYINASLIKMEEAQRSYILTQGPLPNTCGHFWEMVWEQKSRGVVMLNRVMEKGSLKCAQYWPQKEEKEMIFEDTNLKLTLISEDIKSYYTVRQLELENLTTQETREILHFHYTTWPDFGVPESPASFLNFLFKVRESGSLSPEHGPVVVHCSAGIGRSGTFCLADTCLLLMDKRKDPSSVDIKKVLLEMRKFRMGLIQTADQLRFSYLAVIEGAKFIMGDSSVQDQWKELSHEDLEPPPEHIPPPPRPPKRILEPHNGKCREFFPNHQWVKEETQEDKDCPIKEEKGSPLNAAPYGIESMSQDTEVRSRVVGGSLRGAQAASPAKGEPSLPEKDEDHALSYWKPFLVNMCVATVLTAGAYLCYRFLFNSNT
Nature of the assay: Inhibition of PTP1B assessed as p-nitrophenolate ion production at 100 uM pretreated for 10 mins measured after 30 mins. The method in brief:
(§1)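 PTP1B was preincubated 10 min with compound, with and without 0.01% Triton X-100. Substrate was 10 mM pNPP in 50 mM HEPES pH 7.0 with 1 mM DTT and 2 mM EDTA. After 30 min at 37 °C the reaction was stopped with 0.1 N NaOH and A410 was read. Product was calculated with ε 1.78×10⁴ M⁻¹cm⁻¹. Sodium orthovanadate served as standard. IC50 came from dose–response curves.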

Assay [4] in a line: Inhibition of glycogen phosphorylase assessed as […] phosphate release at 100 uM after 30 mins. In outline: (§2)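 Glycogen phosphorylase was incubated with glycogen, glucose-1-phosphate, NaF and 5′-AMP for 30 min at 37 °C. The reaction was stopped with 10% TCA and 0.1 M sodium acetate. Samples were held overnight at 4 °C, then released Pi was measured.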
Assay [5] in a line: Inhibition of alpha-glucosidase at 100 uM after 3 mins. In outline:
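α-Glucosidase (0.1 mg/mL, purified) was assayed in 67 mM sodium phosphate pH 6.8 with 1.0 mg/mL glutathione. The reaction was started with 3.0 mg/mL pNPG and followed at 405 nm every 30 s for 3 min.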

The target of assay [6] is T2, Glucose-6-phosphatase catalytic subunit 1 (Homo sapiens) (UniProt P35575).
T2 sequence (whole entry): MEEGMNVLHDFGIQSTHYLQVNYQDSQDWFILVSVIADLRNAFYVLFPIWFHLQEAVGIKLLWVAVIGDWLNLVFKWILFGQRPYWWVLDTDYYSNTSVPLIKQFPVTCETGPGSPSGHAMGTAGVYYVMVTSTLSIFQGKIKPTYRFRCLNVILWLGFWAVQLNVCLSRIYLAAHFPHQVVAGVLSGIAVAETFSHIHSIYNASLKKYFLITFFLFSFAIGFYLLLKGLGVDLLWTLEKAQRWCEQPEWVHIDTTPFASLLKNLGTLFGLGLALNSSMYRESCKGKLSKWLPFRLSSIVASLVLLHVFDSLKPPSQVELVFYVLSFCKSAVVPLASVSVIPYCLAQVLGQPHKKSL
Nature of the assay: Inhibition of glucose-6-phosphatase assessed as inositol phosphate release at 100 uM after 30 mins. The following applies: in the assay text read “inorganic phosphate” for “inositol phosphate”. The method in brief:
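Glucose-6-phosphatase was assayed in 0.3 M citrate pH 6.0 with 28 mM EDTA, 14 mM NaF, 200 mM glucose-6-phosphate and enzyme protein. After 30 min at 37 °C the reaction was stopped with 10% TCA. Activity was expressed as µmol Pi released per min per mg protein.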

The target in assay [7] is T3, Tyrosine-protein phosphatase non-receptor type 1 (Homo sapiens, UniProt P18031).
T3 sequence (P18031 whole entry): T1 sequence (whole entry)
Nature of the assay: Inhibition of PTP1B assessed as p-nitrophenolate ion production pretreated for 10 mins measured after 30 mins. The method in brief:
as §1

Assay [8] relates to Rattus norvegicus. The experiment in a line: Antihyperglycemic activity in Sprague-Dawley albino rat streptozotocin-induced beta-cell damaged diabetic model assessed as decrease of blood glucose level at 100 mg/kg, po administered 30 mins before glucose challenge measured after 24 hrs by glucometer. Format: functional. The arrangement: scale not given: the % may be the effect or the level left. In outline: (§3)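 Rats were made diabetic with streptozotocin 60 mg/kg ip in 100 mM citrate pH 4.5 after an overnight fast. Animals with glucose 144–270 mg/dl at 48 h were used, 5–6 per group. Compounds were given 100 mg/kg orally in 1.0% gum acacia. Sucrose 2.5 g/kg followed 30 min later. Glucose was read by glucostrips up to 300 min and at 24 h. Non-responders were excluded. Percent activity came from AUC versus control.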

Assay [9] deals with Rattus norvegicus. Nature of the assay: Antihyperglycemic activity in Sprague-Dawley albino rat streptozotocin-induced beta-cell damaged diabetic model assessed as decrease of blood glucose level at 100 mg/kg, po administered 30 mins before glucose challenge measured after 5 hrs by glucometer. The class given is functional. Further details: scale not given: the % may be the effect or the level left. In outline: as §3

Assay [10] relates to Rattus norvegicus. Nature of the assay: Antidyslipidemic activity in Charles Foster rat assessed as reduction of Triton WR-1339-induced increase of blood total cholesterol level at 100 mg/kg, po after 18 hrs. Format: functional. Further details: scale not given: the % may be the effect or the level left. In outline:
(§4)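 Hyperlipidemia induced by Triton WR-1339, 400 mg/kg ip, in adult male Charles Foster rats (200–225 g), five per group. Compounds were macerated in 0.2% w/v gum acacia, suspended in water and given 100 mg/kg po together with triton. Plasma was obtained by centrifugation at 2500g, 4 °C, 10 min and diluted 1:3 in saline. TC, PL and TG were measured by enzymatic methods.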

The subject of assay [11] is Rattus norvegicus. Nature of the assay: Antidyslipidemic activity in Charles Foster rat assessed as reduction of Triton WR-1339-induced increase of blood phospholipid level at 100 mg/kg, po after 18 hrs. The class given is functional. The arrangement: scale not given: the % may be the effect or the level left. The method in brief: as §4
Assay [12] deals with Rattus norvegicus. The experiment in a line: Antidyslipidemic activity in Charles Foster rat assessed as reduction of Triton WR-1339-induced increase of blood triglyceride level at 100 mg/kg, po after 18 hrs. Format: functional. Further details: scale not given: the % may be the effect or the level left. In outline:
as §4

The nature of assay [13]: Inhibition of glycogen phosphorylase assessed as inositol phosphate release after 30 mins. The method in brief:
as §2

pIC50: −log10 of the molar value. Calls of active or inactive are those of the source. The calls are words filed in the database; no cut-off is given here.

Chain of Dipeptidyl peptidase 4 (Homo sapiens) (P27487 whole entry, looked up): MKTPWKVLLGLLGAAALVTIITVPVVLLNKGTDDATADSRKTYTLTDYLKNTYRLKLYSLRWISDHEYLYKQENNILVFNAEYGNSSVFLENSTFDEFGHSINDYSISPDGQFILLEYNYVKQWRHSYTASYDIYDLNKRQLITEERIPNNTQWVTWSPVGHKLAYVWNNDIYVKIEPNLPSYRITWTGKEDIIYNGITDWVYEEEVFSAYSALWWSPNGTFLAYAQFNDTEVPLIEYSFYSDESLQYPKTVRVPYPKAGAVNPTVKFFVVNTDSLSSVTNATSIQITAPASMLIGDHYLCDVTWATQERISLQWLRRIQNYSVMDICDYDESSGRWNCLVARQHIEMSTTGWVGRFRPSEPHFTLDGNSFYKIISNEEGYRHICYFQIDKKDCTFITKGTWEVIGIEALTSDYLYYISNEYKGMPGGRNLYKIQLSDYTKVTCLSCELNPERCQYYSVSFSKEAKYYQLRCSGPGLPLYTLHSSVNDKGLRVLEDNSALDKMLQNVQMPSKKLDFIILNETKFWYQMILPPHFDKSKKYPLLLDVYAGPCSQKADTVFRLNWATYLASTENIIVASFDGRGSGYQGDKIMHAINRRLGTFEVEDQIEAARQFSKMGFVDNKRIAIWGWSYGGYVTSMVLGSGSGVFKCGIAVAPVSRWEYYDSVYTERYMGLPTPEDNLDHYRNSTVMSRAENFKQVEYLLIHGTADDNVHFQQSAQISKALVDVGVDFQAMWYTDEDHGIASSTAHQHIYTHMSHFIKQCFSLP

A word on the inhibition: it is the drop in the measured response relative to a control, in per cent. As usually defined, the pIC50 is −log10 of the IC50, conventionally taken in molar units. Take `CC1(C)CC(=O)C2=C(C1)NC(c1ccccc1)=CC2c1ccco1` (stereo not given): in the assay with Rattus norvegicus [1], the Activity is listed as 14.6%. For the same compound, the inhibition came out at 18.6% in [2], 82.5% in [3], 18.9% in assay [4] and 11.4% in assay [6]. Besides, the inhibition entry in assay [5] was “inactive”. Also, the pIC50 in assay [7] is 5.11.

With `CCOC(=O)C1=CC(c2ccc(F)cc2)C2=C(CC(C)(C)CC2=O)N1` (stereo not given), the results for the Activity in the assay with Rattus norvegicus [1], in the assay with Rattus norvegicus [8] and with Rattus norvegicus [9] were 35.9%, 23.4% and 24.8%, respectively. Further, the inhibition in assay [2] amounted to 9.8%; in assay [3], 87.2%; in assay [4] it was 61.2%; in [5] it was 15.8%. Besides, in assay [6], the inhibition result is “inactive”. Further, the pIC50 in assay [7] was 5.33.

In the case of `COc1ccc(C2C=C(c3ccccc3)NC3=C2C(=O)CC(C)(C)C3)cc1` (stereo not given), the Activity with Rattus norvegicus [1] is given as 17.8%; with Rattus norvegicus [8], 10.9%; in the assay with Rattus norvegicus [9] it was 8.8%. The inhibition in assay [2] turned out to be 8.6%; in assay [3], 71.8%. The inhibition result in [4], in [5] and in assay [6] was “inactive” in each case. For the same compound, in assay [7], the pIC50 was 4.84.

In the case of `CCOC(=O)C1=CC(c2ccc(Br)cc2)C2=C(CC(C)(C)CC2=O)N1` (stereo not given), the Activity in the assay with Rattus norvegicus [1] amounted to 11.4%. Further, the inhibition result in [2], in assay [5] and in [6] was “inactive” throughout. The inhibition was found to be 65.6% in [3] and 49.3% in assay [4]. The pIC50 in assay [7] is 4.78.

Take `CCOC(=O)C1(O)CC(c2ccc(F)cc2)C2=C(CC(C)(C)CC2=O)O1` (stereo not given): the Activity in the assay on Rattus norvegicus [1] is reported as 15.3%; in the assay with Rattus norvegicus [10] it was -10.3%; in the assay with Rattus norvegicus [11], -17.2%; in the assay with Rattus norvegicus [12], -8.2%. The inhibition result in assay [2], in [5] and in assay [6] was “inactive” in each case. Besides, the inhibition is 5.3% in [3] and 14.9% in [4].

As for `Cc1ccc(C)c(OCCCC(C)(C)C(=O)O)c1` [GEMFIBROZIL], the values for the Activity with Rattus norvegicus [10], in the assay with Rattus norvegicus [11] and in the assay with Rattus norvegicus [12] were -37.56%, -39.43% and -36.21%, respectively.

As for `Cc1ccc(C2=CC(c3ccccc3)C3=C(CC(C)(C)CC3=O)N2)cc1` (stereo not given), the Activity with Rattus norvegicus [1] was determined as 11.4%. In addition, the inhibition entry in assay [2], in assay [5] and in [6] was “inactive” each time. In addition, the inhibition in [3] turned out to be 62.3%; in assay [4], 31.7%. The pIC50 in assay [7] was 4.71.

As to `CC1(C)CC(=O)C2=C(C1)NC(c1ccccc1)=CC2c1ccc([N+](=O)[O-])cc1` (stereo not given), in the assay with Rattus norvegicus [1], the Activity amounted to 14.1%. For the same compound, the inhibition entry in [2], in [4] and in assay [6] was “inactive” each time. Moreover, the values for the inhibition in assay [3] and in assay [5] were 84.7% and 22.4%, respectively. Besides, in assay [7], the pIC50 was 5.21.

With `O=C1CCCC2=C1C(c1ccc(F)cc1)C=C(c1ccccc1)N2` (stereo not given), the values for the Activity in the assay on Rattus norvegicus [1], with Rattus norvegicus [8] and in the assay on Rattus norvegicus [9] were 34.5%, 24.1% and 19.6%, respectively. For the same compound, the inhibition entry in [2] and in assay [5] was “inactive” throughout. In addition, the inhibition in assay [3] was determined as 70.3%; in assay [4], 17.4%; in [6], 21.9%. In assay [7], the pIC50 was 4.90.

Regarding `CC1(C)CC(=O)C2=C(C1)NC(C(=O)O)=CC2c1ccc(Br)cc1` (stereo not given), the Activity in the assay with Rattus norvegicus [1] came to 31.7%; with Rattus norvegicus [8], 13.6%; in the assay on Rattus norvegicus [9], 17.8%. For the same compound, in assay [13], the pIC50 was 5.28. Besides, the inhibition entry in [2], in assay [5] and in assay [6] was “inactive” throughout. Moreover, the figures for the inhibition in assay [3] and in assay [4] were 12.3% and 81.3%, respectively.

Consider `CC1(C)CC(=O)C2=C(C1)NC(c1ccccc1)=CC2c1ccccc1` (stereo not given), for which the Activity in the assay on Rattus norvegicus [1] is given as 24.9%; in the assay with Rattus norvegicus [10] it was -17.89%; in the assay with Rattus norvegicus [8], 13.3%; in the assay on Rattus norvegicus [11] it was -19.23%; in the assay with Rattus norvegicus [12] it was -16.45%; in the assay with Rattus norvegicus [9] it was 17.3%. The inhibition came out at 12% in assay [2], 41.8% in assay [3] and 34.3% in [5]. Besides, the inhibition result in [4] and in [6] was “inactive” in each case.

With `O=C1CCCC2=C1C(c1ccc(Cl)cc1)C=C(c1ccccc1)N2` (stereo not given), the Activity is given as 24.7% with Rattus norvegicus [1]; -6.7% with Rattus norvegicus [10]; 16.9% with Rattus norvegicus [8]; -5.9% in the assay on Rattus norvegicus [11]; -7.89% with Rattus norvegicus [12]; 12.9% in the assay on Rattus norvegicus [9]. Also, the inhibition result in assay [2] is “inactive”. Besides, the inhibition worked out at 24.7% in assay [3], 19.3% in assay [4], 27.9% in assay [5] and 8.21% in assay [6].

On to `CC1(C)CC(=O)C2=C(C1)NC(c1ccccc1)=CC2c1ccc(Cl)cc1` (stereo not given), for which the Activity in the assay with Rattus norvegicus [1] is reported as 23.5%; with Rattus norvegicus [10] it was -25.56%; with Rattus norvegicus [8], 16.4%; in the assay on Rattus norvegicus [11], -22.47%; in the assay with Rattus norvegicus [12], -19.32%; in the assay with Rattus norvegicus [9] it was 18.9%. The inhibition entry in assay [2] is “inactive”. Moreover, the inhibition in assay [3] worked out at 84.9%; in [4], 5.89%; in assay [5], 12.1%; in assay [6], 7.16%. In assay [7], the pIC50 was 5.20.
